Experimental data pooled from the literature.
Lines come from different studies, so protocols differ.
Matrix: plasma

SMILES	system	conditions	Cmax
OC[C@H]1O[C@@H](c2cc(Cc3ccc(C4CC4)cc3)c(Cl)c3c2CCO3)[C@H](O)[C@@H](O)[C@@H]1O	human	oral, 0.3 mg, single dose, fed	3.74 ng/mL
COc1ccc(-c2c(Nc3ccccn3)[nH]c3c(C4=CCCCC4)c(-c4ccccc4)nn3c2=O)cc1	human	oral, 200 mg once daily, multiple doses, patients	5720 ng/mL
CC(=O)N(C)[C@H]1CCN(C(=O)c2cnc3c(c2)C[C@](C)(c2ccc(F)cc2)N3)C1	male human	oral, 30 mg, multiple doses, once daily, steady state	797 nM
COc1ccc2c(c1)CN(C(=O)CCN1CCC(Cc3ccccc3)CC1)CC[S@@+]2[O-]	male human	intravenous, 0.6 mg/kg, healthy volunteers	1310 ng/mL
C=CC(=O)NC1CCN(c2ncc3ncnc(Nc4ccc(Oc5ccc6c(c5)ncn6C)c(C)c4)c3n2)CC1	male human	intravenous, 100 µg, single dose, healthy volunteers	0.583 nM
Cc1cc(-c2nccc3c2ccn3CC(=O)Nc2ccc(-c3cnccn3)cn2)ccn1	human	oral, 20 mg, single dose	188 nM
O=C(COc1ccc(Cl)cc1)NC12CC(c3nnc([C@H]4C[C@@H](OC(F)(F)F)C4)o3)(C1)C2	human	oral, 145 mg, multiple doses, once daily, steady state, healthy volunteers	9280 nM
CC(C)n1c(C2CCNCC2)nc2c([N+](=O)[O-])c(Br)c(Br)cc21	human	oral, 50 mg, patients	33.6 ng/mL
N#Cc1cccc(-c2ccc3ncc(-c4cc(F)cc(F)c4)c(N4CCC(N)CC4)c3c2)c1O	male human	oral, 20 mg, single dose	162 ng/mL
